Data as given in ChEMBL document CHEMBL1134462, “Toward a rational design of peptide inhibitors of ribonucleotide reductase: structure-function and modeling studies” (J Med Chem, 2001).
Non-standard residues stand in square brackets, D forms with d. Residues, ends and D or L forms follow the SMILES beside them. aThr = C[C@H](O)[C@H](N)C(=O)O

Assays:
[1] = Relative dissociation constant evaluated against mouse Ribonucleotide Reductase (RR)
In short: (§1)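 Competition of free ligand with column-bound FTLDADF (Sepharose mixed ~60:40 with underivatized Sepharose) for mouse R1. mR1 (4.4 μM) premixed with ligand (typically 100 μM) in 50 mM Tris pH 8.5, 10 mM DTT, 100 μM dTTP, held 30 min on spin column, then centrifuged. Eluted R1 measured by Bradford assay, duplicates; Kd derived from elution versus no-ligand control, expressed relative to AcFTLDADF standard.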

[2] = Relative binding affinity evaluated against mouse Ribonucleotide Reductase (RR); in short: as §1

Compound	Relative Kd [1]	Relative Ki [2]
CC(=O)N[C@@H](Cc1ccccc1)C(=O)N[C@H](C(=O)N[C@@H](CC(C)C)C(=O)N[C@@H](CC(=O)O)C(=O)N[C@@H](C)C(=O)N[C@@H](CC(=O)O)C(=O)N[C@@H](Cc1ccc([N+](=O)[O-])cc1)C(=O)O)[C@H](C)O	> 30	
CC(=O)N[C@@H](Cc1ccccc1)C(=O)N[C@H](C(=O)N[C@@H](CC(C)C)C(=O)N[C@@H](CC(=O)O)C(=O)N[C@@H](C)C(=O)N[C@@H](CC(=O)O)C(=O)N[C@@H](Cc1ccccc1Cl)C(=O)O)[C@H](C)O	12	
CC(=O)N[C@@H](Cc1ccccc1)C(=O)N[C@H](C(=O)N[C@@H](CC(C)C)C(=O)N[C@@H](CC(=O)O)C(=O)N[C@@H](C)C(=O)N[C@@H](CC(=O)O)C(=O)N[C@@H](CCC(N)=O)C(=O)O)[C@H](C)O	> 30	
CC(=O)N[C@@H](Cc1ccccc1)C(=O)N[C@H](C(=O)N[C@@H](CC(C)C)C(=O)N[C@@H](CC(=O)O)C(=O)N[C@@H](C)C(=O)N[C@@H](CC(=O)O)C(=O)N[C@@H](Cc1ccccc1)C(=O)N[C@@H](C)C(=O)N[C@@H](C)C(=O)O)[C@H](C)O (Ac-F[aThr]LDADFAA-OH)		> 35
CC(=O)N[C@@H](Cc1ccccc1)C(=O)N[C@H](C(=O)N[C@@H](CC(C)C)C(=O)N[C@@H](CC(=O)O)C(=O)N[C@@H](C)C(=O)N[C@@H](CC(=O)O)C(=O)N[C@@H](Cc1ccccc1O)C(=O)O)[C@H](C)O	26	
CC(=O)N[C@@H](Cc1ccccc1)C(=O)N[C@H](C(=O)N[C@@H](CC(C)C)C(=O)N[C@@H](CC(=O)O)C(=O)N[C@@H](C)C(=O)N[C@@H](CC(=O)O)C(=O)N[C@@H](Cc1ccccc1F)C(=O)O)[C@H](C)O	2	
CC(C)C[C@H](NC(=O)[C@@H](NC(=O)[C@H](Cc1ccccc1)NC(=O)c1ccnc(-c2cc(C(=O)O)ccn2)c1)[C@H](C)O)C(=O)N[C@@H](CC(=O)O)C(=O)N[C@@H](C)C(=O)N[C@@H](CC(=O)O)C(=O)N[C@@H](Cc1ccccc1)C(=O)O	0.6	
CC(=O)N[C@@H](Cc1ccccc1)C(=O)N[C@H](C(=O)N[C@@H](CC(C)C)C(=O)N[C@@H](CC(=O)O)C(=O)N[C@@H](C)C(=O)N[C@@H](CC(=O)O)C(=O)N[C@@H](Cc1c(F)c(F)c(F)c(F)c1F)C(=O)O)[C@H](C)O	16	
CC(=O)N[C@@H](CC(C)C)C(=O)N[C@H](C(=O)N[C@@H](CC(C)C)C(=O)N[C@@H](CC(=O)O)C(=O)N[C@@H](C)C(=O)N[C@@H](CC(=O)O)C(=O)N[C@@H](Cc1ccccc1)C(=O)O)[C@H](C)O (Ac-L[aThr]LDADF-OH)	> 30	
CC(=O)N[C@@H](Cc1ccccc1)C(=O)N[C@H](C(=O)N[C@@H](CC(C)C)C(=O)N[C@@H](CC(=O)O)C(=O)N[C@@H](C)C(=O)N[C@@H](CC(=O)O)C(=O)N[C@H](C(=O)O)c1ccccc1)[C@H](C)O	24	
CC(=O)N[C@@H](C)C(=O)N[C@H](C(=O)N[C@@H](CC(C)C)C(=O)N[C@@H](CC(=O)O)C(=O)N[C@@H](C)C(=O)N[C@@H](CC(=O)O)C(=O)N[C@@H](Cc1ccccc1)C(=O)O)[C@H](C)O	> 30	
CC(=O)N[C@H](C(=O)N[C@H](C(=O)N[C@@H](CC(C)C)C(=O)N[C@@H](CC(=O)O)C(=O)N[C@@H](C)C(=O)N[C@@H](CC(=O)O)C(=O)N[C@@H](Cc1ccccc1)C(=O)O)[C@H](C)O)C(C)C	> 30	
CC(=O)N[C@H](C(=O)N[C@H](C(=O)N[C@@H](CC(C)C)C(=O)N[C@@H](CC(=O)O)C(=O)N[C@@H](C)C(=O)N[C@@H](CC(=O)O)C(=O)N[C@@H](Cc1ccccc1)C(=O)O)[C@H](C)O)c1ccccc1	6.6	
CC(=O)N[C@@H](Cc1ccccc1)C(=O)N[C@H](C(=O)N[C@@H](CC(C)C)C(=O)N[C@@H](CC(=O)O)C(=O)N[C@@H](C)C(=O)N[C@@H](CC(=O)O)C(=O)N[C@@H](Cc1c[nH]cn1)C(=O)O)[C@H](C)O	29	> 20
CC(C)C[C@H](NC(=O)[C@@H](NC(=O)[C@H](Cc1ccccc1)NC(=O)OCC1c2ccccc2-c2ccccc21)[C@H](C)O)C(=O)N[C@@H](CC(=O)O)C(=O)N[C@@H](C)C(=O)N[C@@H](CC(=O)O)C(=O)N[C@@H](Cc1ccccc1)C(=O)O	1.4	
CC(=O)N[C@@H](Cc1ccccc1)C(=O)N[C@H](C(=O)N[C@@H](CC(C)C)C(=O)N[C@@H](CC(=O)O)C(=O)N[C@@H](C)C(=O)N[C@@H](CC(=O)O)C(=O)N[C@@H](Cc1c[nH]c2ccccc12)C(=O)O)[C@H](C)O	10	
CC(=O)N[C@@H](Cc1ccccc1)C(=O)N[C@H](C(=O)N[C@@H](CC(C)C)C(=O)N[C@@H](CC(=O)O)C(=O)N[C@@H](C)C(=O)N[C@@H](CC(=O)O)C(=O)N[C@@H](CC(C)C)C(=O)O)[C@H](C)O (Ac-F[aThr]LDADL-OH)		> 35

The remaining lines, values ahead:

Relative Kd [1]	Relative Ki [2]	Compound
4.7		CC(=O)N[C@@H](Cc1ccccc1)C(=O)N[C@H](C(=O)N[C@@H](CC(C)C)C(=O)N[C@@H](CC(=O)O)C(=O)N[C@@H](C)C(=O)N[C@@H](CC(=O)O)C(=O)N[C@@H](Cc1ccc(C)cc1)C(=O)O)[C@H](C)O
> 30		COc1ccccc1C[C@H](NC(=O)[C@H](CC(=O)O)NC(=O)[C@H](C)NC(=O)[C@H](CC(=O)O)NC(=O)[C@H](CC(C)C)NC(=O)[C@@H](NC(=O)[C@H](Cc1ccccc1)NC(C)=O)[C@H](C)O)C(=O)O
1.9		CC(C)C[C@H](NC(=O)[C@@H](NC(=O)[C@H](Cc1ccccc1)NC(=O)c1ccccc1)[C@H](C)O)C(=O)N[C@@H](CC(=O)O)C(=O)N[C@@H](C)C(=O)N[C@@H](CC(=O)O)C(=O)N[C@@H](Cc1ccccc1)C(=O)O
0.8		CC(C)C[C@H](NC(=O)[C@@H](NC(=O)[C@H](Cc1ccccc1)NC(=O)Cc1ccccc1)[C@H](C)O)C(=O)N[C@@H](CC(=O)O)C(=O)N[C@@H](C)C(=O)N[C@@H](CC(=O)O)C(=O)N[C@@H](Cc1ccccc1)C(=O)O
2.4		CC(C)C[C@H](NC(=O)[C@@H](NC(=O)[C@H](Cc1ccccc1)NC=O)[C@H](C)O)C(=O)N[C@@H](CC(=O)O)C(=O)N[C@@H](C)C(=O)N[C@@H](CC(=O)O)C(=O)N[C@@H](Cc1ccccc1)C(=O)O
3.1	3.2	CC(=O)N[C@@H](Cc1ccccc1)C(=O)N[C@H](C(=O)N[C@@H](CC(C)C)C(=O)N[C@@H](CC(=O)O)C(=O)N[C@@H](C)C(=O)N[C@@H](CC(=O)O)C(=O)N[C@@H](Cc1ccc(Cl)cc1)C(=O)O)[C@H](C)O
8.6		CC(=O)N[C@@H](Cc1ccccc1)C(=O)N[C@H](C(=O)N[C@@H](CC(C)C)C(=O)N[C@@H](CC(=O)O)C(=O)N[C@@H](C)C(=O)N[C@@H](CC(=O)O)C(=O)N[C@H](Cc1ccccc1)C(=O)O)[C@H](C)O
	15	CC(=O)N[C@@H](Cc1ccc(O)cc1)C(=O)N[C@H](C(=O)N[C@@H](CC(C)C)C(=O)N[C@@H](CC(=O)O)C(=O)N[C@@H](C)C(=O)N[C@@H](CC(=O)O)C(=O)N[C@@H](Cc1ccccc1)C(=O)O)[C@H](C)O
24		CC(=O)N[C@@H](Cc1ccccc1)C(=O)N[C@H](C(=O)N[C@@H](CC(C)C)C(=O)N[C@@H](CC(=O)O)C(=O)N[C@@H](C)C(=O)N[C@@H](CC(=O)O)C(=O)N[C@@H](Cc1ccc(O)cc1)C(=O)O)[C@H](C)O
6.3		CCC(=O)N[C@@H](Cc1ccccc1)C(=O)N[C@H](C(=O)N[C@@H](CC(C)C)C(=O)N[C@@H](CC(=O)O)C(=O)N[C@@H](C)C(=O)N[C@@H](CC(=O)O)C(=O)N[C@@H](Cc1ccccc1)C(=O)O)[C@H](C)O
0.8		CC(C)C[C@H](NC(=O)[C@@H](NC(=O)[C@H](Cc1ccccc1)NC(=O)Cc1ccc([N+](=O)[O-])cc1)[C@H](C)O)C(=O)N[C@@H](CC(=O)O)C(=O)N[C@@H](C)C(=O)N[C@@H](CC(=O)O)C(=O)N[C@@H](Cc1ccccc1)C(=O)O
> 30		CC(=O)N[C@@H](Cc1ccccc1)C(=O)N[C@H](C(=O)N[C@@H](CC(C)C)C(=O)N[C@@H](CC(=O)O)C(=O)N[C@@H](C)C(=O)N[C@@H](CC(=O)O)C(=O)N[C@@H](Cc1ccccc1)C(N)=O)[C@H](C)O
1	1	CC(=O)N[C@@H](Cc1ccccc1)C(=O)N[C@H](C(=O)N[C@@H](CC(C)C)C(=O)N[C@@H](CC(=O)O)C(=O)N[C@@H](C)C(=O)N[C@@H](CC(=O)O)C(=O)N[C@@H](Cc1ccccc1)C(=O)O)[C@H](C)O
23		CC(=O)N[C@@H](Cc1ccccc1)C(=O)N[C@H](C(=O)N[C@@H](CC(C)C)C(=O)N[C@@H](CC(=O)O)C(=O)N[C@@H](C)C(=O)N[C@@H](CC(=O)O)C(=O)N[C@@H](Cc1ccc(N)cc1)C(=O)O)[C@H](C)O
6.3		CC(=O)N[C@@H](Cc1ccccc1)C(=O)N[C@H](C(=O)N[C@@H](CC(C)C)C(=O)N[C@@H](CC(=O)O)C(=O)N[C@@H](C)C(=O)N[C@@H](CC(=O)O)C(=O)N[C@@H](Cc1cccc(O)c1)C(=O)O)[C@H](C)O
1		CCCC(=O)N[C@@H](Cc1ccccc1)C(=O)N[C@H](C(=O)N[C@@H](CC(C)C)C(=O)N[C@@H](CC(=O)O)C(=O)N[C@@H](C)C(=O)N[C@@H](CC(=O)O)C(=O)N[C@@H](Cc1ccccc1)C(=O)O)[C@H](C)O
0.8		COc1ccc(CC(=O)N[C@@H](Cc2ccccc2)C(=O)N[C@H](C(=O)N[C@@H](CC(C)C)C(=O)N[C@@H](CC(=O)O)C(=O)N[C@@H](C)C(=O)N[C@@H](CC(=O)O)C(=O)N[C@@H](Cc2ccccc2)C(=O)O)[C@H](C)O)cc1
8.2		COc1cccc(C[C@H](NC(=O)[C@H](CC(=O)O)NC(=O)[C@H](C)NC(=O)[C@H](CC(=O)O)NC(=O)[C@H](CC(C)C)NC(=O)[C@@H](NC(=O)[C@H](Cc2ccccc2)NC(C)=O)[C@H](C)O)C(=O)O)c1
16		COc1ccc(C[C@H](NC(=O)[C@H](CC(=O)O)NC(=O)[C@H](C)NC(=O)[C@H](CC(=O)O)NC(=O)[C@H](CC(C)C)NC(=O)[C@@H](NC(=O)[C@H](Cc2ccccc2)NC(C)=O)[C@H](C)O)C(=O)O)cc1
	> 40	CC(C)C[C@H](NC(=O)[C@@H](NC(=O)[C@@H](N)Cc1ccccc1)[C@H](C)O)C(=O)N[C@@H](CC(=O)O)C(=O)N[C@@H](C)C(=O)N[C@@H](CC(=O)O)C(=O)N[C@@H](Cc1ccccc1)C(=O)O (H-F[aThr]LDADF-OH)
